A short description of assay [1]: inhibitors of TNFa-induced NFkB p65 translocation, primary screen, imaging, HUVEC, MLSMR starter and 10KST1 sets (AID 438;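 active = inhibition above 20% together with a positive visual image hit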;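 also: compound added about 3h40 before a 20 min TNFalpha stimulation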;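 as to inhibition: signal is the nuclear over cytoplasmic p65 intensity ratio per well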). The settings on record: HUVEC TNFa-induced p65 nuclear translocation; cell count: measured here: nuclei count (cytotoxicity indicator), at 2.08 µM; inhibition: at 2 µM, stronger effect = higher value, 0% TNFa-plus-vehicle, 100% no-TNFa wells.
A short description of assay [2]: reduction of polyQ htt aggregates in cells – imaging, exon1htt(103Q)mCFP cells, high-content imaging, primary screen (AID 483;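 active = visual image review flags a hit and inhibition of aggregation exceeds 20%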;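 also: compound exposure lasted 3 days before fixation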;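 as to nuclei count: percent of the per-plate median nuclei count of sample wells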). Particulars: exon1htt(103Q)mCFP cell line, aggregate imaging, at 2 µM; inhibition of aggregation: stronger effect = higher value; nuclei count: measured here: cell count, toxicity.
A short description of assay [3]: endothelial E-selectin expression blockers – imaging, HUVEC, immunofluorescence, MLSMR starter and 10KST1 sets, primary screen (AID 487).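 As to inhibition: signal is fraction of cell area covered by stained E-selectin grains.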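 As to nuclei count: 100% = median nuclei count of all wells on the same plate.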 The settings on record: HUVEC TNFalpha-induced E-selectin immunofluorescence imaging, at 2 µM; inhibition: stronger effect = higher value; nuclei count: measured here: cell number, toxicity.
Assay [4] addresses Voltage-gated potassium channel subunit beta-2 (Rattus norvegicus) (UniProt P62483). As to the kind of experiment: inhibitors of rat Kvbeta2 reductase activity – biochemical, NADPH fluorescence, primary screen (AID 622;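 active = fluorescence slope higher than the sample average by over 3 SD, cut at about -0.22 in these data, passing the limit was not always enough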;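 also: slope of raw intensity against log time taken from 70 to 1610 s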). The settings on record: recombinant KvBeta, 4-cyanobenzaldehyde reduction, at 10 µM, stronger effect = higher value.
For assay [5] the target is unchanged. As to the kind of experiment: enhancers of rat Kvbeta2 NADPH turnover – biochemical, NADPH fluorescence, primary screen (AID 623;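 active = NADPH fluorescence slope more negative than the mean of all samples by about 3 SD, 99.7% confidence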;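 also: fluorescence intensity change per second fitted from 20 to 320 s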). Particulars: Recombinant KvBeta, NADPH fluorescence decrease slope, 10 min; at 10 µM; stronger effect = lower value.
In assay [6] the target is Alpha-2C adrenergic receptor (Homo sapiens) (UniProt P18825). As to the kind of experiment: compounds altering alpha2C-coupled GIRK flux – cell-based, HEK293 alpha2C/GIRK1/2, thallium flux, primary screen (AID 624;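 active = fluorescence slope after compound addition differing from the mean of all screened samples at 99.7% confidence, in either direction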;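 also: slope of fluorescence ratio to pre-addition baseline per second over 15 to 24 s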). Particulars: thallium flux BTC fluorescence, at 10 µM, actives lie on both sides.
Assay [7] can be described thus: inhibitors of larval lipid processing in zebrafish, primary screen, whole organism, PED6 fluorescence, gall bladder and intestine (AID 686;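 active = a full or partial loss of lipid-probe fluorescence in the fish gall bladder, intestine or both, judged by eye; inactive = no fluorescence loss, or compound toxic to the fish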;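 also: larvae 5 to 7 days old with five fish per well; signal comes from phospholipase A2 cleavage of quenched PED6 carried via bile; overnight exposure to compound and PED6 before scoring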). The settings on record: Zebrafish larvae PED6 lipid processing, fluorescence scoring; screened at 20 µM (by protocol). The gist of the method:
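Doses: 20 µM single dose. Test system: live zebrafish larvae aged 5-7 days, whole organism. Quantity: five larvae per well. Measured by: By-eye fluorescence microscopy. Reagent: ingested quenched lipid PED6 at 100 nM. Read-out: visual per-well fluorescence inhibition score. Times: overnight exposure of larvae to compound plus PED6.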

The nature of assay [8]: blockers of RIG-like receptor reporter activation – cell-based, Sendai virus stimulus, luciferase, 10K MLSCN set, TLR/RLR signaling modifier project, primary screen (AID 602276;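 active = inhibition at or above 50% at 10 µM; inactive = inhibition below 50%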;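 also: firefly luciferase from ISG56 promoter only with Renilla not read in this screen; 0% = Sendai virus plus DMSO and 100% = medium plus DMSO without virus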). Particulars: HEK293 RL24 IRF3 luciferase reporter, at 10 µM, stronger effect = higher value. In general terms: In a reporter assay the amount or activity of a reporter protein is the signal.
The nature of assay [9]: TLR3 IRF3 reporter activation blockers – cell-based, poly I:C stimulus, luciferase, 10K MLSCN set, primary screen (AID 602277;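 active = inhibition of the reporter signal at or above 50%; inactive = inhibition below 50%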). The settings on record: HEK293-TLR3 RL24 IRF3 luciferase reporter, at 10 µM, stronger effect = higher value.

Molecules are shown by their SMILES. The source made the active and inactive calls.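 The calls were made as follows, unless noted: active = visually confirmed hit in the image check and inhibition above 20%; inconclusive = visually confirmed hit but inhibition not above 20%; inactive = no visual hit in the image check.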

Sequence of Alpha-2C adrenergic receptor (Homo sapiens) (P18825 whole entry, looked up): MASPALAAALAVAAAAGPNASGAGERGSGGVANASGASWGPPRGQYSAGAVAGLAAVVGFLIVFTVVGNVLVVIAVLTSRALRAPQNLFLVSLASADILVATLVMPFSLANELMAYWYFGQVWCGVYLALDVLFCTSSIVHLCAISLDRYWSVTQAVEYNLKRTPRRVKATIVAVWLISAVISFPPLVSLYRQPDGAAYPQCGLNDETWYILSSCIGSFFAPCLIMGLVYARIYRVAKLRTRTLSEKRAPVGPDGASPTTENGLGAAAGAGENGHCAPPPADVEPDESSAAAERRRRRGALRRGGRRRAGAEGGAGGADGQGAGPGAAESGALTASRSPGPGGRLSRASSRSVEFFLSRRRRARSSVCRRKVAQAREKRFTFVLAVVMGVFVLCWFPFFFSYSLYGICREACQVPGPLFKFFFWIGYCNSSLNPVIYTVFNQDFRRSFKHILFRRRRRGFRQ
Sequence of Voltage-gated potassium channel subunit beta-2 (Rattus norvegicus) (P62483 whole entry, looked up): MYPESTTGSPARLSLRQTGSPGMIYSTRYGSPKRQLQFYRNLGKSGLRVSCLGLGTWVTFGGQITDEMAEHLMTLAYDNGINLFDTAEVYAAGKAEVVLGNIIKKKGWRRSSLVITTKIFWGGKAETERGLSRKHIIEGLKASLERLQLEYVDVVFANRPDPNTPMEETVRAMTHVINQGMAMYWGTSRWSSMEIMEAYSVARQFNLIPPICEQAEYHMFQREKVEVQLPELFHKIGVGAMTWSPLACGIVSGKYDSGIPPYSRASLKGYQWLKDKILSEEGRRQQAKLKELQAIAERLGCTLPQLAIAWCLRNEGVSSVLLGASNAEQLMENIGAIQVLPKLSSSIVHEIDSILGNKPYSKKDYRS

For `Cc1nnc(NC(=O)C2CCCO2)s1` (stereo unspecified), the cell count in assay [1] amounted to 345. The inhibition in assay [1] was 5.2% (inactive); in assay [3], -105% (inactive); in [8] it was 6.24% (inactive); in assay [9], 6.47% (inactive). Moreover, the inhibition of aggregation in assay [2] was -9.5% (inactive). Also, the nuclei count was 97.4% in assay [2] and 104% in [3]. In addition, the fluorescence slope in assay [4] was -0.467 (inactive). Besides, in [5], the NADPH fluorescence slope is -4.2e-05 (inactive). In assay [6], the slope was 0.00593 (inactive). In assay [7], the outcome is “active; weak signal in gallbladder only”.
Take `O=C(NCCCN1CCN(c2cccc(Cl)c2)CC1)c1ccc(N2CCCC2=O)cc1`: the cell count in assay [1] worked out at 763. Besides, the inhibition in [1] was -10% (inactive); in [3], 46.9% (inactive); in assay [8] it was 10.3% (inactive); in assay [9] it was 0.162% (inactive). For the same molecule, the inhibition of aggregation in assay [2] is 11.5% (inactive). Further, the nuclei count in assay [2] was 97.9%; in [3], 105%. Also, the fluorescence slope in assay [4] was -0.479 (inactive). Besides, in assay [5], the NADPH fluorescence slope is -5.9e-05 (inactive). Besides, in assay [6], the slope is 0.00509 (inactive). For the same molecule, the call in [7] was inactive.
As for `CC(C)c1cc(C(=O)Nc2cccnc2)no1`, the cell count in assay [1] was found to be 250. Also, the inhibition in assay [1] was -2.8% (inactive); in assay [3], -9.6% (inactive); in assay [8] it was -22.1% (inactive); in assay [9], -67.3% (inactive). The inhibition of aggregation in [2] was -12.9% (inactive). Besides, the nuclei count in assay [2] came to 103%; in assay [3], 115%. Besides, in assay [4], the fluorescence slope was -0.398 (inactive). For the same molecule, in assay [5], the NADPH fluorescence slope was -6.1e-05 (inactive). Moreover, in assay [6], the slope is 0.00525 (inactive). In addition, the molecule was classed as inactive in assay [7].
As to `Cn1cnnc1Sc1nc2c(c(=O)n(C)c(=O)n2C)n1Cc1ccccc1Cl`, in assay [1], the cell count turned out to be 376. In addition, the inhibition was 7.7% (inactive) in assay [1], -73.3% (inactive) in assay [3], 15.5% (inactive) in assay [8] and 21.9% (inactive) in [9]. Also, the inhibition of aggregation in [2] is -1.6% (inactive). In addition, the nuclei count in [2] is 106%; in assay [3], 123%. The fluorescence slope in [4] was -0.426 (inactive). Besides, the NADPH fluorescence slope in [5] is -3.9e-05 (inactive). In addition, the slope in assay [6] is 0.005 (inactive). Moreover, in [7], the result was inactive.
With `O=C(NCc1cccs1)c1cc2c(s1)CS(=O)(=O)C2`, in [1], the cell count is 618. Moreover, the inhibition in assay [1] was -3% (inactive); in assay [3] it was -42.8% (inactive); in assay [8], 23.3% (inactive); in assay [9], 87% (active). Besides, in assay [2], the inhibition of aggregation is -17.1% (inactive). The nuclei count in assay [2] is 101%; in assay [3] it was 113%. Moreover, the fluorescence slope in [4] was -0.32 (inactive). The NADPH fluorescence slope in [5] was -4.2e-06 (inactive). In assay [6], the slope is 0.00763 (inactive). Also, in [7], the call was inactive.
With `O=C(CSc1ccccc1C(=O)NCCCN1CCCC1=O)NCc1ccco1`, in [1], the cell count turned out to be 463. Also, the inhibition in assay [1] was 3.8% (inactive); in [3], -81.8% (inactive); in assay [8], 11.7% (inactive); in [9] it was 12.7% (inactive). The inhibition of aggregation in assay [2] was -6.6% (inactive). Also, the nuclei count was 98.6% in assay [2] and 118% in assay [3]. The fluorescence slope in assay [4] was -0.358 (inactive). In addition, the NADPH fluorescence slope in assay [5] is -4.3e-05 (inactive). In addition, in assay [6], the slope was 0.00452 (inactive). Also, the call in [7] was inactive.
As to `CCNc1ccc(S(=O)(=O)C(F)(F)F)cc1NC(=O)C12CCC(CC1)C2`, the cell count in [1] is 380. For the same molecule, the inhibition was 2.5% (inactive) in [1], -30.6% (inactive) in [3], -90% (inactive) in assay [8] and 99.7% (active) in assay [9]. Also, the inhibition of aggregation in assay [2] was -4.3% (inactive). For the same molecule, the nuclei count in [2] was determined as 108%; in assay [3] it was 101%. For the same molecule, the fluorescence slope in [4] was -0.481 (inactive). In addition, the NADPH fluorescence slope in [5] is -3.1e-05 (inactive). For the same molecule, in [6], the slope was 0.0047 (inactive). Further, in assay [7], the result was inactive.
Regarding `N#Cc1c(N)oc(-c2cccs2)c1-c1cccs1`, the cell count in [1] is 508. Further, the inhibition is 2.6% (inactive) in assay [1], -29.4% (inactive) in assay [3], -45.9% (inactive) in assay [8] and 50.6% (active) in [9]. For the same molecule, the inhibition of aggregation in [2] is -9.8% (inactive). Moreover, the figures for the nuclei count in assay [2] and in assay [3] were 93.1% and 120%, respectively. Moreover, the fluorescence slope in assay [4] is -0.306 (inactive). Besides, in [5], the NADPH fluorescence slope was -3e-05 (inactive). Further, the slope in assay [6] is 0.00454 (inactive). The molecule was classed as inactive in [7].
Regarding `COc1cccc(OCc2nnc(SCC(=O)OCc3ccccc3)o2)c1`, in assay [1], the cell count was 328. Moreover, the inhibition in [1] is 3.3% (inactive); in [3], -31.4% (inactive); in assay [8], 10.1% (inactive); in assay [9], 7.69% (inactive). Further, in assay [2], the inhibition of aggregation was 1.6% (inactive). Moreover, the results for the nuclei count in [2] and in assay [3] were 99.2% and 108%, respectively. In assay [4], the fluorescence slope is -0.267 (inactive). Moreover, in assay [5], the NADPH fluorescence slope was -4.9e-06 (inactive). The slope in assay [6] is 0.00652 (inactive). Also, in [7], the molecule was called inactive.
On to `O=C(NC1=NCCS1)c1ccc2c(c1)C(=O)N(Cc1ccco1)C2=O`, for which the cell count in assay [1] was 447. Besides, the inhibition in [1] was 0% (inactive); in assay [3], -60.7% (inactive); in assay [8], 19.1% (inactive); in assay [9], 24.4% (inactive). Moreover, the inhibition of aggregation in assay [2] is 19.6% (inactive). The nuclei count in [2] was 96.6%; in assay [3], 111%. In assay [4], the fluorescence slope is -0.387 (inactive). In addition, the NADPH fluorescence slope in assay [5] is 2.7e-06 (inactive). Besides, in assay [6], the slope is 0.00529 (inactive). The outcome in [7] was inactive.
`COc1ccccc1NC(=O)N(Cc1ccco1)Cc1cc2cccc(C)c2[nH]c1=O`: in assay [1], the cell count was found to be 333. Moreover, the inhibition in [1] was -9.3% (inactive); in assay [3], 30.7% (inactive); in assay [8], 8.12% (inactive); in assay [9], -0.891% (inactive). Further, the inhibition of aggregation in assay [2] was 18.6% (inactive). Besides, the nuclei count in assay [2] was 105%; in assay [3] it was 89.2%. Moreover, the fluorescence slope in assay [4] was -0.347 (inactive). For the same molecule, the NADPH fluorescence slope in assay [5] is -5.6e-05 (inactive). The slope in assay [6] was 0.00419 (inactive). Further, the outcome in assay [7] was inactive.
For `CCn1c(=N)n(CC(=O)c2ccco2)c2ccccc21`, in assay [1], the cell count was 407. Besides, the inhibition is -11.8% (inactive) in [1], 52.9% (active) in assay [3], 4.56% (inactive) in [8] and 2.85% (inactive) in assay [9]. Also, the inhibition of aggregation in [2] was 22.6% (inactive). Also, the nuclei count in assay [2] stood at 68%; in [3], 83.4%. In addition, in assay [4], the fluorescence slope is -0.391 (inactive). In [5], the NADPH fluorescence slope is -5.5e-05 (inactive). Also, in [6], the slope is 0.00452 (inactive). Further, in assay [7], the result was inactive.
Turning to `CN(C)c1ccc(NC(=O)Nc2cccc(Cl)c2)cc1`, the cell count in [1] was found to be 387. The inhibition in assay [1] is 2.3% (inactive); in [3], -10% (inactive); in assay [8], -43.6% (inactive); in [9], -104% (inactive). In assay [2], the inhibition of aggregation was 1.1% (inactive). Besides, the nuclei count in assay [2] was 106%; in [3] it was 109%. The fluorescence slope in [4] is -0.436 (inactive). The NADPH fluorescence slope in assay [5] is -3.6e-05 (inactive). Also, the slope in assay [6] was 0.00643 (inactive). The call in assay [7] was inactive.

What is called inhibition is the drop in the measured response relative to a control, in per cent.

These data come from PubChem BioAssay.
